Only some compounds are listed: those with a hit (about 3.8% of all), similar ones and a draw of the others.
hERG protect = compounds protecting human hERG from proarrhythmic drug block. 310,000 tested, 0.51% active. Q12809. activation (rescue from dofetilide block), less the hit threshold, % at 10 µM. CHO-hERG, FluxOR thallium flux, dofetilide IC70 present;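 active = activation above the mean of controls blocked by dofetilide plus 5 SD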;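 note: thallium influx through hERG after potassium depolarization seen as dye fluorescence rise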
KCNK3 inh = human KCNK3 channel inhibition, primary screen; 340,000 tested, 0.84% active; B-score at 10 µM; CHO-KCNK3 thallium flux, FluxOR fluorescence; hits give low values; AID 602410;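 active = B-score under library mean minus 4 SD, starting fluorescence ratio at most library mean plus 5 SD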;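 note: more negative B-score means stronger inhibition of thallium flux through KCNK3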
Target sequence (O14649 whole entry, looked up): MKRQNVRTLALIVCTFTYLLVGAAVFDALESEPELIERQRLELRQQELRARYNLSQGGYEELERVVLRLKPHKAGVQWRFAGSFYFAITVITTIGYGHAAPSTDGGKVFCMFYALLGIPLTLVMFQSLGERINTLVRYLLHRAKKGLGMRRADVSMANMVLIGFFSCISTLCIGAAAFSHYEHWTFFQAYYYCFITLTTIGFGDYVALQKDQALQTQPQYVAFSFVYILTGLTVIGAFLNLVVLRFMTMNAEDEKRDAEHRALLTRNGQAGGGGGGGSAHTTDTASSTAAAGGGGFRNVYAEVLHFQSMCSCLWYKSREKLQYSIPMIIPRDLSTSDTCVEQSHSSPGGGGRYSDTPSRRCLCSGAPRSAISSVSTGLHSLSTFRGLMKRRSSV
KCNQ1 pot = potentiators or activators of human KCNQ1 potassium channel. CHO-K1 KCNQ1, thallium flux FluxOR fluorescence; hits give high values. B-score at 10 µM. 310,000 tested, 0.35% active. P51787;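 active = fluorescence ratio B-score, a plate-corrected score, at least three library SD, with initial intensity B-score within 5 SD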
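Test system: CHO-K1 cells stably expressing KCNQ1 / Medium: assay buffer / Also added: depolarizing K+/Tl+ stimulus, K2SO4 and Tl2SO4 each 12.5 mM in 5x stock / Incubation: 90 min dye loading and 20 min compound exposure, both at room temperature / Signal: thallium influx via FluxOR fluorescence, kinetic imaging / Evaluation: B score of baseline-normalized fluorescence ratio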
KCNQ1 block = blocks the human KCNQ1 potassium channel. CHO-K1 KCNQ1, FluxOR thallium flux fluorescence; hits give high values. AID 2642. B-score at 10 µM. 310,000 tested, 1.3% active. P51787;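 active = compounds whose thallium flux B-score, printed positive for inhibition, exceeds three library SD while starting fluorescence stays within three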;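 note: channel opened by potassium depolarization with thallium stimulus after 20 min compound exposure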
KCNK9 block = inhibitors of human KCNK9 two-pore domain potassium channel | 310,000 tested, 1.2% active | B-score at 10 µM | Q9NPC2 | HEK293 KCNK9, FluxOR thallium flux fluorescence; hits give low values;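 active = ratio B-score over 3 SD below the library mean, with starting fluorescence within 5 SD of its mean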;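 note: negative B-score means less thallium flux so channel inhibition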
Target sequence (Q9NPC2 whole entry, looked up, the tested form may be a part): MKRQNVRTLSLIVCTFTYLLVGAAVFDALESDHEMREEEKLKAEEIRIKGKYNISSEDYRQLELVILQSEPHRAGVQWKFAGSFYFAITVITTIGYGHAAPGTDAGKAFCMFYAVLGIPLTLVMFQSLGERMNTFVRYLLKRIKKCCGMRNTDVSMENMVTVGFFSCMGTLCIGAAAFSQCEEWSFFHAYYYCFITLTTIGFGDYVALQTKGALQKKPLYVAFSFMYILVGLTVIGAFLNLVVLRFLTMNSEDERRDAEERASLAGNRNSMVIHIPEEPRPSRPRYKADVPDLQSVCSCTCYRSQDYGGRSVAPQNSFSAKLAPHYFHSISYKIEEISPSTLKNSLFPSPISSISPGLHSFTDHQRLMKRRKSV
Kir21 block = inhibitors of mouse Kir2.1 inward-rectifier potassium channel | 310,000 tested, 0.85% active | HEK293-Kir2.1, FluxOR thallium flux fluorescence; hits give low values | B-score at 10 µM;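 active = fluorescence ratio B-score at or below minus 3 SD of library scores, with starting-brightness B-score within 2 SD, cut at about -4.2 in these data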;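 note: channel flux triggered by added potassium and thallium sulfate stimulus; B-score of peak minus minimum fluorescence over baseline after thallium stimulus; more negative B-score means stronger Kir2.1 block with less thallium influx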
KCNQ1 block val = human KCNQ1 channel inhibition, validation assay; AID 588353; inhibition, % at 10 µM; KCNQ1 cell line, FluxOR thallium flux fluorescence; shares compounds with KCNQ1 block; 1,600 tested, 93% active;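 active = primary screen active, with duplicate mean exceeding buffer control mean plus 3 SD of buffer wells, cut at about 28% in these data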
CHO Tl flux = counter-screen for KCNQ1 inhibitors: effect in parental CHO cells. shares compounds with KCNQ1 block. parental CHO-K1, FluxOR thallium flux fluorescence ratio; hits give low values; zero means no signal rise above baseline. fluorescence ratio (Tl flux) at 10 µM. 1,600 tested, 21% active. AID 588366;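 active = mean of duplicate thallium-flux fluorescence ratios in parental host cells more than 5 SD below the buffer control mean, cut at about 0.38 in these data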;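 note: ratio is peak minus minimum fluorescence divided by baseline fluorescence; actives read low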
KCNQ1 APC inh = blocks human KCNQ1 current in automated patch clamp | 490 tested, 20% active | AID 624120 | calls only at 10 µM | shares compounds with KCNQ1 block | KCNQ1-CHO cells;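 active = KCNQ1 current drop exceeding 3 SD of negative control wells, seen in both duplicate runs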;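 note: steady state current during a 2 s step from -80 to +40 mV; negative values mean current inhibition and positive values mean potentiation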
KCNQ2 inh = rat KCNQ2 inhibition in KCNQ1 inhibitor specificity screen. KCNQ2 cells, FluxOR thallium flux fluorescence. shares compounds with KCNQ1 block. 1,600 tested, 71% active. inhibition, % at 10 µM;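 active = mean percent inhibition of the KCNQ2 thallium signal more than 5 SD above the buffer-only control wells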;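 note: KCNQ2 expressed in CHO cells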
KCNQ1-KCNE1 inh = KCNQ1 inhibitor that also blocks human KCNQ1/KCNE1 channel | shares compounds with KCNQ1 block | KCNQ1/KCNE1 cells, FluxOR thallium flux fluorescence | inhibition, % at 10 µM | 1,600 tested, 77% active | AID 652147;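 active = mean percent inhibition of duplicate wells above the buffer-only control mean plus 3 SD of those controls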
KCNK3 confirm = confirmation of human KCNK3 two-pore domain potassium channel inhibitors. AID 651638. shares compounds with KCNK3 inh. 2,400 tested, 99% active. ratio percent of control, % at 10 µM. CHO-KCNK3 thallium flux, FluxOR fluorescence; 0% buffer, 100% carvedilol maximal block;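 active = ratio percent of control, averaged over triplicates, above buffer control mean plus 5 SD, cut at about 64% in these data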;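 note: ratio is the fluorescence rise from min to max over baseline after thallium stimulus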
KCNK3 noninduced = activity in cells without induced KCNK3 expression | shares compounds with KCNK3 inh | non-induced KCNK3 parental cells, FluxOR thallium flux; hits give low values | thallium flux ratio (lower = more inhibition) at 10 µM | 2,400 tested, 40% active | AID 651747;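 active = thallium flux ratio, averaged over three wells, more than 5 SD below the buffer control mean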;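 note: host cells are CHO cells without KCNK3 induction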
Each line names hits and unclear results; the compound was inactive in the other large screens (follow-up assays come after a bar, where shown).

CCOc1ccc(N(C)S(=O)(=O)c2cc(-c3cc(C)no3)ccc2CC)cc1	KCNK3 inh -13, KCNQ1 block 13, KCNK9 block -7.8 | KCNQ1 block val 98 | CHO Tl flux 0.36 | KCNQ2 inh 118% | KCNQ1-KCNE1 inh 138% | KCNK3 confirm 123 | KCNK3 noninduced 0.14
O=C1CCc2cc(S(=O)(=O)NC(Cc3ccccc3)C(=O)N3CCN(c4ccccn4)CC3)ccc2N1 (stereo not drawn)	none
CSc1ccc(CN(C)C(C)C(=O)NCC2CCCCC2)cc1 (stereo not drawn)	KCNK3 inh -9.36, KCNQ1 block 6 | KCNQ1 block val 65.5 | CHO Tl flux inactive | KCNQ2 inh 69.0% | KCNQ1-KCNE1 inh 79.5% | KCNK3 confirm 95.3 | KCNK3 noninduced inactive
CCOC(=O)N1CCN(CC(O)COCCC23CC4CC(CC(C4)C2)C3)CC1 (stereo not drawn)	none
CC(C(=O)NCC1CCCCC1)N(C)Cc1ccc(Cl)cc1 (stereo not drawn)	KCNK3 inh -9.72, KCNQ1 block 9, KCNK9 block -7.17 | KCNQ1 block val 75.5 | CHO Tl flux 0.376 | KCNQ2 inh 68.7% | KCNQ1-KCNE1 inh 98.5% | KCNK3 confirm 105.3 | KCNK3 noninduced inactive
C/C=C/C1=CC(=O)C[C@H](c2ccc(F)cc2)C1	none (no result: hERG protect, KCNQ1 pot, KCNQ1 block, KCNK9 block, Kir21 block)
CC(=O)Nc1ccc(S(=O)(=O)N(C)CC(=O)OCC(=O)N(C)C2CCS(=O)(=O)C2)cc1 (stereo not drawn)	none
Cc1nc(N2CCN(Cc3ccc4c(c3)OCO4)CC2)c2cc(-c3ccccc3)sc2n1	KCNK3 inh -10.1, KCNQ1 block 7 | KCNQ1 block val 118.0 | CHO Tl flux inactive | KCNQ1 APC inh inactive | KCNQ2 inh 111.0% | KCNQ1-KCNE1 inh 130.0% | KCNK3 confirm 94.7 | KCNK3 noninduced inactive
CCC(NC(=O)COc1cc2c(c3oc(=O)c(C)c(C)c13)CCC(C)(C)O2)C(=O)O (stereo not drawn)	none
CCOc1ccc(NC(=S)NCc2ccc3c(c2)OCO3)cc1	KCNQ1 block 6 | KCNQ1 block val 40 | CHO Tl flux inactive | KCNQ2 inh 96% | KCNQ1-KCNE1 inh 38%
Cc1ccc(N/C(N)=N/c2nc(C)cc(N3CCCCC3)n2)c(C)c1	KCNK3 inh -12, KCNQ1 block 10 | KCNQ1 block val 91 | CHO Tl flux inactive | KCNQ1 APC inh active | KCNQ2 inh 90% | KCNQ1-KCNE1 inh 51% | KCNK3 confirm 116 | KCNK3 noninduced inactive
COc1ccc(CNC(=O)c2cc(=O)c3ccccc3o2)cc1	none
CC(C)NC(=O)c1sc(=S)n2c1[nH]c(=O)c1ccc(C(=O)NCCc3ccc(Cl)cc3)cc12	KCNK3 inh -18.3, KCNQ1 block 16 | KCNQ1 block val 102.5 | CHO Tl flux 0.347 | KCNQ2 inh 80.7% | KCNQ1-KCNE1 inh 174.0% | KCNK3 confirm 93.3 | KCNK3 noninduced inactive
COc1ccc(Cl)cc1C(=O)Nc1ccc(NC(C)=O)cc1	none
CCN(CC)CCOC(=O)CCc1cccc2ccccc12	none
O=C(O)c1ccc(NC2=C(Cl)C(=O)c3ccccc3C2=O)cc1	KCNK3 inh -11.7, KCNQ1 block 15, KCNK9 block -12.4, Kir21 block -9.06 | KCNQ1 block val 167.0 | CHO Tl flux 0.261 | KCNQ2 inh 117.7% | KCNQ1-KCNE1 inh active | KCNK3 confirm 137.0 | KCNK3 noninduced 0.0923
COc1ccc2ncccc2c1Cc1c(OC)ccc2ncccc12	none (no result: hERG protect, KCNQ1 pot, KCNQ1 block, KCNK9 block, Kir21 block)
O=C(CNCc1ccccc1Cl)Nc1ccccc1N1CCCCC1	KCNK3 inh -8.95, KCNQ1 block 7 | KCNQ1 block val 96.0 | CHO Tl flux inactive | KCNQ1 APC inh active | KCNQ2 inh 115.0% | KCNQ1-KCNE1 inh 109.0% | KCNK3 confirm 113.7 | KCNK3 noninduced 0.151
CC(NS(=O)(=O)OCC(Cl)(Cl)Cl)c1ccc(Br)cc1 (stereo not drawn)	KCNQ1 block 7, Kir21 block -7.1 | KCNQ1 block val 126 | CHO Tl flux inactive | KCNQ1 APC inh inactive | KCNQ2 inh 73% | KCNQ1-KCNE1 inh 104%
O=C(CCC1CCCC1)Nc1cc(C(F)(F)F)ccc1N1CCOCC1	none
COc1ccc(N(CC(=O)Nc2cccnc2)S(=O)(=O)c2ccccc2)cc1Cl	none
O=C(c1cc(-c2ccco2)on1)N1CCN(C(c2ccccc2)c2ccccc2)CC1	KCNQ1 block 8 | KCNQ1 block val 124 | CHO Tl flux inactive | KCNQ2 inh 96% | KCNQ1-KCNE1 inh 142%
CCS(=O)(=O)c1ncc(Cl)c(C(=O)Nc2ccc(S(=O)(=O)N3CCC(C)CC3)cc2)n1	KCNK3 inh -8.81, KCNQ1 block 6, KCNK9 block -7.02 | KCNQ1 block val inactive | CHO Tl flux inactive | KCNQ2 inh inactive | KCNQ1-KCNE1 inh 69.5% | KCNK3 confirm 124.0 | KCNK3 noninduced 0.118
CC(C)(C)c1ccc(S(=O)(=O)N2CCC(c3nc4ccc(Cl)cc4[nH]3)CC2)cc1	KCNQ1 block 10 | KCNQ1 block val 117 | CHO Tl flux inactive | KCNQ2 inh 101% | KCNQ1-KCNE1 inh 108%
COc1ccc(C(C(=O)NC2CCCC2)N(Cc2ccccc2)C(=O)c2nsc(Cl)c2Cl)cc1 (stereo not drawn)	none
CC(C)N(C(=O)CSc1n[nH]c(=O)n1CCc1ccccc1)C(C)C	none
CCC1COCCS(=O)(=O)N1Cc1ccc(C)cc1 (stereo not drawn)	none
